# DNMT1 inh: inhibitors of human DNMT1. P26358. DNMT1 molecular beacon, Hinp1I cleavage, fluorescence. inhibition (reported as % activation of signal), % at 10 µM. hit rate 0.83% among 360,000. AID 588458; in the data active means inhibition above about 50%
# STEP block: blocks human striatal-enriched tyrosine phosphatase | P54829 | inhibition, % at 20 µM | hit rate 0.25% among 360,000 | recombinant STEP, OMFP fluorogenic substrate, fluorescence;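 active means inhibition at 20 µM, scaled per plate between control wells, above about 37%, limit read from the data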;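 further: 0% = DMSO with enzyme and substrate and 100% = substrate only without enzyme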
# Target sequence (P54829 whole entry, looked up): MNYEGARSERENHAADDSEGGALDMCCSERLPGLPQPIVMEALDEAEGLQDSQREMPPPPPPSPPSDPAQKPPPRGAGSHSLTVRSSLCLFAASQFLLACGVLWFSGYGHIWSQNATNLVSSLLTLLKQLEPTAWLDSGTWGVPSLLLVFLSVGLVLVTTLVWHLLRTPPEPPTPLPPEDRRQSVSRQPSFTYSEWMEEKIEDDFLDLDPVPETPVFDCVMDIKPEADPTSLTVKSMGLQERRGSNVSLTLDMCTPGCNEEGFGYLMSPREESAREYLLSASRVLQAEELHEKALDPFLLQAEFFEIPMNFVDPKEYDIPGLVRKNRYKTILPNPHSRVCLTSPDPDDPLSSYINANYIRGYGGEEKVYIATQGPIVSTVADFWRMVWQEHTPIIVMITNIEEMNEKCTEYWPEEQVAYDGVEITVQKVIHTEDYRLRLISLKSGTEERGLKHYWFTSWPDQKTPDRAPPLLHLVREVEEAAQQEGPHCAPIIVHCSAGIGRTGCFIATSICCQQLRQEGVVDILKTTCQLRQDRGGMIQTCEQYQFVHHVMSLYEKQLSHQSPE
#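 Measure: Control-normalized % inhibition with plate pattern correction | Test system: STEP phosphatase, cell-free reaction | Medium: pH 6.0 Bis-Tris with DTT and Tween 20 | Technique: Fluorescence, 480/540 nm | Times: Reaction 20 min, ambient temperature | Doses: Single compound dose of 20 µM, 1% DMSO final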
# SUMO1 PPI mod: alters human SUMO1 binding to SIM partners | P63165 | SUMO1 binding to a labelled peptide, TR-FRET, 1 h | inhibition, % at 20 µM | hit rate 0.33% among 360,000; in the data active means inhibition above about 37%
# LMPTP block: blocks human LMPTP phosphatase; recombinant LMPTP-A, OMFP fluorogenic substrate, fluorescence intensity; inhibition, % at 20 µM; hit rate 0.22% among 360,000; AID 651560;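 active means compounds that cut the enzyme signal by at least half of the control window in the single-dose screen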;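 further: plate controls were DMSO wells with enzyme plus substrate for no effect and substrate without enzyme for full effect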
#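 Assay system: LMPTP-A, protein tyrosine phosphatase of low molecular weight / Medium: pH 6.0 Bis-Tris buffer with DTT and Triton X-100 / Schedule: 50 min enzyme reaction at room temperature, protected from light / Measured by: endpoint fluorescence intensity from OMFP dephosphorylation / Read-out basis: % inhibition relative to no-enzyme and uninhibited control wells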
# Scp1 inh: blocks human Scp-1 phosphatase activity | Recombinant Scp1, phosphopeptide, malachite green phosphate absorbance | Q9GZU7 | hit rate 0.88% among 340,000 | AID 493091 | inhibition, % at 20 µM;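 active means inhibition above about 50% at 20 µM, limit read from the data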;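 further: plate controls were DMSO wells with enzyme for no effect and wells lacking enzyme for full effect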
#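 System: SCP-1 catalytic domain; Reagent: Phospho 17-mer peptide substrate; Doses: one concentration, 20 µM, with 1.0% DMSO; Incubation: 45 min room-temperature reaction, 5 min colour, 30 min stabiliser; Signal: Phosphate-binding colour reagent, absorbance read at 630 nm.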
# STEP conf: STEP (human) phosphatase inhibition, single concentration confirmation | hit rate 32% among 520 | recombinant STEP, OMFP fluorogenic substrate, fluorescence | shares compounds with STEP block | inhibition, % at 20 µM; call rule not given here;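 further: 0% = enzyme with substrate plus DMSO and 100% = substrate without enzyme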
# * marks the source's active call; other numbers are inactive results; / = no result given. An excerpt weighted towards active compounds, which were near 1.7% of everything screened.
SMILES,DNMT1 inh,STEP block,SUMO1 PPI mod,LMPTP block,Scp1 inh,STEP conf
CN(C)c1ccc(C(=S)N2CCN(Cc3ccccc3)CC2)cc1,-1,85*,-1,1,-7,39*
CCn1c2ccccc2c2nnc(SCC(N)=O)nc21,-1,2,-10,-1,-1,/
S=C1NC(C23CC4CC(CC(C4)C2)C3)=CC(c2ccc3c(c2)OCO3)N1 (stereo unspecified),-3,62*,-6,2,-2,25*
COc1cc(OC)cc(C(=O)NCC(C)NC(=O)c2cc(OC)cc(OC)c2)c1 (stereo unspecified),-5,1,-2,1,-4,/
Cc1csc2ncc(C(=O)NCc3ccccn3)c(=O)n12,4,98*,1,0,-6,10
CC1(C(=O)NCc2ccccc2)CN(S(C)(=O)=O)CC(=O)N1C1CCN(Cc2ccccc2)CC1 (stereo unspecified),/,/,-3,-1,/,/
Nc1c(C(=O)N/N=C/c2ccc([N+](=O)[O-])cc2)cnn1-c1ccccc1,5,52*,17,19,17,24
O=C1CCCN1CCCNC(=S)Nc1ccc(F)cc1,2,43*,1,-1,6,2
COc1ccc(-c2noc(CNS(=O)(=O)c3ccc(NC(C)=O)cc3)n2)cc1OC,1,1,-1,-1,-3,/
Cc1ccc(C(=S)N2CCN(Cc3ccccc3)CC2)s1,-2,78*,1,2,-8,42*
Cc1ccc(C)c(NC(=O)CSc2nc(C)cs2)c1,4,2,2,-2,-4,/
Cn1nc2c(c1C(=O)N1CCCC(C(=O)c3cc(F)ccc3F)C1)CCCC2 (stereo unspecified),5,-2,2,-2,-2,/
Cc1cc(C)c(NC(=S)N2CCC(N(C)CC3CCCO3)CC2)c(C)c1 (stereo unspecified),1,86*,2,-5,-6,30
CN(C)CCCNc1c2ccccc2nc2ccccc12,48,2,-68,44,-4,/
COc1ccc(OC)c(NC(=O)CCN2CCN(CCO)CC2)c1,0,1,3,-2,-4,/
CCC1(c2ccc(F)cc2)NC(=O)N(CC(=O)N2CCc3ccccc32)C1=O (stereo unspecified),1,-2,4,1,-6,/
COc1ccc(N(C(=O)C(C)C)S(=O)(=O)c2cccs2)cc1,-2,44*,-1,-1,-6,10
NCC12CC3CC(C1)CC(c1ccc(Cl)cc1)(C3)C2,0,0,-1,0,-5,/
COC(=O)c1sccc1NC(=O)c1ccc(C#N)cc1,19,98*,13,2,117*,12
Cc1cccc(N2CCN(S(=O)(=O)c3ccc4c(c3)CCN4C(=O)CCC(=O)O)CC2)c1C,-3,41*,5,0,33,-2
O=C1CC(NS(=O)(=O)c2cccnc2)CN1c1ccc(F)cc1 (stereo unspecified),1,0,2,0,4,/
Cc1cccc(N2CCN(C(=O)CCNS(=O)(=O)c3ccc4c(c3)oc(=O)n4C)CC2)c1C,-2,74*,-3,0,7,1
O=C(CN(Cc1ccccc1Cl)C(=O)c1csnn1)NCc1ccccc1,-1,0,1,-1,-5,/
CC(=O)N1CCC(N(CCN2CCOCC2)C(=S)Nc2ccc(C)cc2)CC1,0,63*,2,-3,-5,21*
OC(CN1CCOCC1)Cn1c2c(c3ccccc31)CCCC2 (stereo unspecified),0,-3,4,-1,-3,/
SMILES,DNMT1 inh,STEP block,SUMO1 PPI mod,LMPTP block,Scp1 inh,STEP conf
O=C1CC(=O)Nc2cc(S(=O)(=O)NCc3cccs3)ccc2N1,3,74*,-2,-1,-3,8
S=C(c1ccc(Br)cc1)N1CCN(Cc2ccccc2)CC1,5,90*,5,2,-11,38*
CCOc1ccc(N2C(=O)c3cccnc3C2Nc2ccc(F)cc2)cc1 (stereo unspecified),-6,52*,1,-1,-4,26
COc1cc2c(cc1NC(=O)c1cccc([N+](=O)[O-])c1)oc1ccccc12,47,84*,-2,66*,28,12
CC1(C)Cc2c(sc(NC(=O)C(=O)NCCCN3CCOCC3)c2C#N)CO1,5,68*,-5,-1,0,19
O=C1NC(=S)SC1=Cc1ccccc1Cl,3,-1,1,2,5,/
COc1cc(Cl)ccc1NC(=S)N(CCN1CCOCC1)C1CCN(C(C)=O)CC1,0,51*,-2,-2,0,8
N#CCNC(=O)c1nn2c(C(F)(F)F)cc(-c3ccccc3)nc2c1Br,-6,0,-15,0,-9,/
COc1cccc(CNC(=O)N2CCN(S(=O)(=O)c3ccc(C)cc3)CC2)c1,0,1,5,1,-3,/
Oc1ccc(C(=S)N2CCN(Cc3ccccc3)CC2)cc1,0,62*,6,1,3,4
Cc1csc(NC(=O)CCCC(=O)O)c1-c1nc2ccccc2s1,1,93*,12,1,33,-7
COc1ccc(NC(=S)NCc2cccnc2)cc1OC,0,-3,0,1,-1,/
CC(C)(C)N1C(=O)c2ccc(C(=O)O)cc2C1=O,0,0,-3,-2,-15,/
O=C(O)c1ccccc1C(=O)NCC(O)COCC1CC=CCC1 (stereo unspecified),8,1,-2,-1,-4,/
COc1ccc(NC(=S)NCCCN2CCCC2=O)c(OC)c1,0,46*,-6,-1,3,24
Cc1cc2nc(/C=C/c3nc4cc(C)c(C)cc4[nH]3)[nH]c2cc1C,27,46*,-1,39,-4,19
c1ccc(N2[C@@H]3c4ccccc4C[C@H]2c2ccccc23)cc1,/,/,0,2,/,/
CN1CCN(C(=O)C[C@H]2CC[C@H]3[C@@H](COC[C@@H](O)CN3Cc3cccc(F)c3)O2)CC1,/,/,5,-5,/,/
COc1ccc(N2CCN(c3nc4c(C)cccn4c(=O)c3C=C(C#N)C#N)CC2)cc1,0,63*,2,2,-9,6
C=CCC1NS(=O)(=O)OCC1NC(=O)OCC(Cl)(Cl)Cl (stereo unspecified),4,-4,-1,-1,-9,/
COc1ccccc1NS(=O)(=O)c1ccc(NN=C2CCCCC2)c([N+](=O)[O-])c1,-11,92*,-21,2,-6,5
CCN(C(=O)COC(=O)c1ccc2c(c1)OCO2)c1c(N)n(Cc2ccccc2)c(=O)[nH]c1=O,4,1,-3,-1,-10,/
S=C(c1cn(CCOc2ccccc2)c2ccccc12)N1CCCC1,-3,97*,-3,2,9,63*
COc1cccc(NC(=O)COC(=O)Cn2c(C)csc2=O)c1,7,-1,2,-1,-2,/

# Source: PubChem
